{"source": "paper PMC6977340", "about": "(Clinical Pharmacology and Therapeutics, 2019)", "key": {"[1]": {"system": "Aβ42", "conditions": "cited from earlier work"}, "[2]": {"system": "CSF Aβ40", "conditions": "multiple-ascending doses over 28 days, healthy subjects ref 32; cited from earlier work"}, "[3]": {"system": "Aβ37", "conditions": "cited from earlier work"}, "[4]": {"system": "Aβ38", "conditions": "cited from earlier work"}, "[5]": {"assay": "Safety/tolerability, B7991002 multiple-ascending dose study", "assay_type": "in vivo, human", "conditions": "doses up to 360 mg q.d. for up to 14 days, healthy young and elderly subjects", "in_short": "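Healthy subjects aged 18–55 and elderly subjects aged 65–85 took oral doses once daily for 14 days, with about 10 per cohort and placebo control. Dosing was fasted on days 1, 7 and 14, otherwise >1 h from breakfast. Investigators recorded adverse events with severity and causality, plus laboratory tests, physical examinations, ECG monitoring and vital signs.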"}, "[6]": {"assay": "Plasma pharmacokinetics, B7991001 single-ascending dose incl. food effect", "assay_type": "in vivo, human", "conditions": "120 mg fed vs fasted"}, "[7]": {"assay": "Plasma and CSF pharmacokinetics, B7991002 multiple dose", "assay_type": "in vivo, human", "conditions": "for PF-06648671 concentration in CSF, mean: day 14, nonelderly"}, "[8]": {"system": "CSF Aβ42", "assay": "PK/PD indirect-response model, CSF Aβ42", "assay_type": "in vivo, human", "in_short": "(§1)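 Population PK/PD fit in NONMEM (FOCE with interaction) for healthy adults. Inputs: serial CSF via lumbar catheter, 2 h predose to 36 h after one fasted oral 150 or 300 mg dose; single lumbar punctures at baseline and day 14 in 40–360 mg q.d. cohorts. Fixed two-compartment PK gave individual plasma concentrations. Indirect-response model: sigmoid inhibition (Aβ40/42) or stimulation (Aβ37/38) of production, with kout turnover. Fixed placebo-drift terms.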"}, "[9]": {"system": "CSF Aβ40", "assay": "PK/PD indirect-response model, CSF Aβ40", "assay_type": "in vivo, human", "in_short": "as §1"}, "[10]": {"system": "CSF Aβ38", "assay": "PK/PD indirect-response model, CSF Aβ38", "assay_type": "in vivo, human", "in_short": "as §1"}, "[11]": {"system": "CSF Aβ37", "assay": "PK/PD indirect-response model, CSF Aβ37", "assay_type": "in vivo, human", "in_short": "as §1"}, "[12]": {"system": "plasma Aβ", "assay": "Plasma Aβ levels after single doses", "assay_type": "in vivo, human", "conditions": "following single doses"}, "[13]": {"system": "Aβ42, Aβ40, Aβ37 and Aβ38", "conditions": "cited from earlier work"}, "[14]": {"system": "Notch", "conditions": "cell-based assays ref 36; cited from earlier work"}, "[15]": {"system": "Aβ42 within the brain and CSF", "conditions": "acute oral administration ref 36; cited from earlier work"}, "[16]": {"conditions": "multiple-ascending doses over 28 days, healthy subjects ref 32"}, "[17]": {"conditions": "single dosing, healthy subjects ref 33"}}, "data": [{"compound": "CNc1nc(Nc2ccc(-n3cnc(C)n3)c(OC)c2)nc2c1CC[C@H]2c1ccc(F)cc1", "note": "[BMS‐932481]", "values": [{"measurement": "Decrease in CSF Aβ42", "setting": "[1]; [16]", "result": "up to 77%"}, {"measurement": "Decrease in Aβ42", "setting": "[1]; [17]", "result": "up to 50%"}, {"measurement": "Decrease in CSF Aβ40", "setting": "[2]", "result": "≤ 74", "unit": "%"}, {"measurement": "Increase in CSF Aβ37", "setting": "[3]; [16]", "result": "up to 545%"}, {"measurement": "Increase in Aβ37", "setting": "[3]; [17]", "result": "up to 12 fold"}, {"measurement": "Increase in CSF Aβ38", "setting": "[4]; [16]", "result": "≤ 69", "unit": "%"}, {"measurement": "Increase in Aβ38", "setting": "[4]; [17]", "result": "≤ 2", "unit": "fold"}]}, {"compound": "COc1nc(/C=C/c2nc3n(n2)CCC[C@H]3c2ccccc2C(F)(F)F)ccc1-n1cnc(C)c1", "note": "[E2212]", "values": [{"measurement": "Decrease in Aβ42 AUC0–24 hours values", "setting": "[1]; single-ascending doses ref 35", "result": "up to 44.1%"}]}, {"compound": "Cc1cn(-c2ccc3n(c2=O)CCN([C@@H](C)[C@@H]2CC[C@H](c4cc(F)c(Cl)cc4C(F)(F)F)O2)C3=O)cn1", "note": "[PF-06648671, 2‐[(1S)‐1‐{(2S,5R)‐5‐[4‐chloro‐5‐fluoro‐2‐(trifluoromethyl)phenyl]tetrahydrofuran‐2‐yl}ethyl]‐7‐(4‐methyl‐1H‐imidazol‐1‐yl)‐3,4‐dihydro‐2H‐pyrido[1,2‐a]pyrazine‐1,6‐dione]", "values": [{"measurement": "Safety profile", "setting": "[5]", "result": "good safety profile"}, {"measurement": "Delay of median Tmax with food", "setting": "[6]", "result": 3, "unit": "h"}, {"measurement": "PF-06648671 concentration in CSF, mean", "setting": "[7]; 40 mg q.d., CV 81%", "result": 3.49, "unit": "ng/mL"}, {"measurement": "PF-06648671 concentration in CSF, mean", "setting": "[7]; 360 mg q.d., CV 31%", "result": 27.85, "unit": "ng/mL"}, {"measurement": "CSF penetration", "setting": "[7]; CSF:plasma ratio at day 14 about equal to unbound fraction", "result": "excellent CSF penetration"}, {"measurement": "Predicted reduction in CSF Aβ42 levels", "setting": "[8]; 75 mg", "result": 50, "unit": "%"}, {"measurement": "Predicted reduction in CSF Aβ42 levels", "setting": "[8]; 300 mg", "result": 65, "unit": "%"}, {"measurement": "IC50", "setting": "[8]; Homo sapiens, read-out: IC50, plasma concentration at half Imax, Aβ42", "result": 0.421, "unit": "µg/mL"}, {"measurement": "Imax, maximum inhibition achievable, Aβ42", "setting": "[8]; PK/PD model estimate", "result": 0.744}, {"measurement": "k out, first-order turnover constant of Aβ42", "setting": "[8]; PK/PD model estimate", "result": 0.121, "unit": "h⁻¹"}, {"measurement": "Dose predicted to achieve an average 50% reduction in CSF Aβ42", "setting": "[8]; steady state, PK/PD model", "result": 75, "unit": "mg q.d."}, {"measurement": "IC50", "setting": "[9]; Homo sapiens, read-out: IC50, plasma concentration at half Imax, Aβ40", "result": 1.23, "unit": "µg/mL"}, {"measurement": "Imax, maximum inhibition achievable, Aβ40", "setting": "[9]; PK/PD model estimate", "result": 0.725}, {"measurement": "k out, first-order turnover constant of Aβ40", "setting": "[9]; PK/PD model estimate", "result": 0.0835, "unit": "h⁻¹"}, {"measurement": "Dose predicted to achieve an average 50% reduction in CSF Aβ40", "setting": "[9]; steady state, PK/PD model", "result": 250, "unit": "mg q.d."}, {"measurement": "EC50", "setting": "[10]; Homo sapiens, read-out: EC50, plasma concentration at half Emax, Aβ38", "result": 1.77, "unit": "µg/mL"}, {"measurement": "k out, first-order turnover constant of Aβ38", "setting": "[10]; PK/PD model estimate", "result": 0.144, "unit": "h⁻¹"}, {"measurement": "Emax, maximum response achievable, Aβ38", "setting": "[10]; PK/PD model estimate, large uncertainty", "result": 0.869}, {"measurement": "EC50", "setting": "[11]; Homo sapiens, read-out: EC50, plasma concentration at half Emax, Aβ37", "result": 1.28, "unit": "µg/mL"}, {"measurement": "Emax, maximum response achievable, Aβ37", "setting": "[11]; PK/PD model estimate", "result": 5.63}, {"measurement": "k out, first-order turnover constant of Aβ37", "setting": "[11]; PK/PD model estimate", "result": 0.0964, "unit": "h⁻¹"}, {"measurement": "Predicted increase in CSF Aβ37", "setting": "[11]; steady state, within simulated dose ranges", "result": "≤ 500", "unit": "%"}, {"measurement": "Rebound effect of plasma Aβ levels over baseline", "setting": "[12]", "result": "no rebound effect of plasma Aβ levels over baseline was observed"}, {"measurement": "Effect on Aβ species in cell-based assays", "setting": "[13]", "result": "reduced Aβ42 and Aβ40, with concomitant increases in Aβ37 and Aβ38"}, {"measurement": "Effect on cleavage of Notch or other substrates", "setting": "[14]", "result": "without inhibiting the cleavage of Notch or other substrates"}, {"measurement": "Effect on Aβ42 in animals", "setting": "[15]", "result": "reduced Aβ42 within the brain and CSF"}]}]}
